One data set deals with A549. As to the kind of experiment: Growth inhibition of human A549 cells. The data set is classed as functional. Summed up:
(§1)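 Cells seeded per well: NUGC-3 4500, HONE-1 6000, MCF-7 6500, NCI-H460 2500, HepG2 10000, A549 5000; A549 grown in RPMI 1640 with 2 g/L NaHCO₃, 2 mM L-glutamine and 10% FBS. GI₅₀ = concentration giving 50% growth inhibition, mean of at least three experiments each in duplicate. Paclitaxel served as positive control.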

A short description of data set [1]: Apparent elimination half life in Sprague-Dawley rat at 3 mg/kg, po by HPLC-MS method. Also on record: dose 3 mg/kg, route oral. Format: ADME, organism-based. The following applies: in vivo, read-out: betat1/2(app) (converted). Summed up:
(§2)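 Male rats (330−380 g, 9−10 weeks), jugular vein cannula implanted 1 day before, fasted. 3 mg/kg given iv or orally (n = 3) in DMA/PEG400 30/70 v/v. Blood (150 μL) drawn at 0, 2, 5 (iv only), 15, 30 min and 1, 2, 4, 6, 8, 12, 24 h; plasma analysed by HPLC-MS; noncompartmental analysis.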

The test system of the next data set is NCI-H460. As to the kind of experiment: Down regulation of cyclin A2 expression in human NCI-H460 cells incubated for 24 hrs by Western blotting. The data set is classed as functional, cell-based.
For another data set, the system named is RAW264.7. The experiment in a line: Reduction in LPS/INFgamma-induced iNOS protein expression in mouse RAW264.7 cells incubated for 20 hrs by Western blotting. Format: functional, cell-based. Summed up: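 LPS/IFNγ-stimulated RAW264.7 cells treated with compound for 20 h. iNOS, COX-2 and GAPDH detected by Western blot; representative of at least three independent experiments.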

Data set [2] is described as follows: Oral bioavailability in Sprague-Dawley rat at 3 mg/kg by HPLC-MS method. The data set is classed as ADME, organism-based. The conditions noted are these: in vivo. The method in brief:
as §2

Data set [3] can be described thus: Cmax in Sprague-Dawley rat at 3 mg/kg, po by HPLC-MS method. The data set is classed as ADME, organism-based. Also on record: dose 3 mg/kg, route oral. The following applies: in vivo. Summed up:
as §2

In data set [4] the test system is MCF7. As to the kind of experiment: Down regulation of cyclin A2 expression in human MCF7 cells incubated for 24 hrs by Western blotting. Format: functional, cell-based. Background: In western blotting, separated proteins are transferred to a membrane and probed.
A further data set concerns Rattus norvegicus. As to the kind of experiment: Antiinflammatory activity against Sprague-Dawley rat assessed as reduction in carrageenan-induced hind paw edema at 3 mg/kg, ip. Details: scale not given: the % may be the effect or the level left. The conditions noted are these: route intraperitoneal. Format: functional. The method in brief:
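Female Sprague−Dawley rats (193−214 g, 8−9 weeks, n = 5) dosed ip 1 h before subplantar injection of 100 μL 1% carrageenan in saline into the left hind paw. Vehicle group received DMSO (100 μL); indomethacin served as positive control. Inhibition of 30% or more counted as significant.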

Another data set relates to Mus musculus. The experiment in a line: Toxicity in human A549 cells xenografted Nu-Foxn1'nu mouse assessed as incidence of overt toxicity at 10 mg/kg, po administered once daily on day 1 to 10, day 15 to 19 and day 22 to 26. The conditions noted are these: in vivo. Details: dose 10 mg/kg, route oral. Format: organism-based. Summed up:
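Four-week-old male nude mice given 10 million A549 cells subcutaneously in the right flank. At ~60 mm³, randomised to vehicle (25% DMA + 75% PEG400) or oral gavage once daily (n = 8). Mice monitored for overt adverse signs, with body weight tracked.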
(In general: In xenograft studies the graft and the host belong to different species.)

The nature of data set [5]: Solubility in DMA. Format: physicochemical.
A short description of data set [6]: AUC (0 to infinity) in Sprague-Dawley rat at 3 mg/kg, iv by HPLC-MS method. Format: ADME, organism-based. Details: time infinity, dose 3 mg/kg, route intravenous. The following applies: plasma. The method in brief:
(§3)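 Male rats (330−380 g, 9−10 weeks old), jugular vein cannulated 1 day before dosing, fasted; 3 mg/kg iv or oral in DMA/PEG400 (30/70, v/v), n = 3. Blood (150 μL) drawn at 0, 2, 5 (iv only), 15, 30 min and 1, 2, 4, 6, 8, 12, 24 h, kept on ice; plasma analysed by HPLC-MS; noncompartmental analysis.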

For data set [7], the system named is MCF7. As to the kind of experiment: Growth inhibition of human MCF7 cells. Format: functional. Summed up:
as §1

The subject of a further data set is Murine hepatitis virus. As to the kind of experiment: Antiviral activity against Murine hepatitis virus JHM infected in mouse DBT cells assessed as reduction in N-protein expression at 0.05 to 0.5 uM pre-treated 1 hr before virus infection and measured 24 hrs post infection by immunofluorescent assay. The data set is classed as functional, organism-based. The method in brief:
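DBT cells (2.8 × 10⁵/well) seeded the day before infection in DMEM with 2% FBS. Compound added 1 h before MHV-JHM at MOI 0.005 (virus grown in BNL CL.2 cells). Cytopathic effect viewed by phase contrast and N protein by immunofluorescence at 24 hpi.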

The nature of data set [8]: AUC (0 to infinity) in Sprague-Dawley rat at 3 mg/kg, po by HPLC-MS method. Format: ADME, organism-based. Details: dose 3 mg/kg, route oral, time infinity. The conditions noted are these: plasma. The method in brief: as §3

Structures are written as SMILES. Active and inactive are the calls of the source. The calls are words filed in the database; no cut-off is given here.

What is called GI50 is the concentration giving 50% growth inhibition. The term bioavailability denotes the share of a dose that reaches the circulation, judged against a reference dose that is usually intravenous. Usually Cmax stands for the maximum level reached in the sampled fluid or tissue. What is called AUC(0-inf) is total exposure, with the tail of the curve extrapolated. For `CCN1Cc2c(c3ccc(OC)cc3c3cc(OC)c(OC)cc23)C(O)C1` (centres undefined), the GI50 in the data set with A549 was 20 nM; in the data set with MCF7 [7], 40 nM. The half-life in data set [1] was 11.8 h. For the same compound, the outcome with NCI-H460, in the data set with RAW264.7, in the data set on MCF7 [4] and in the data set with Murine hepatitis virus was Active. In [2], this compound showed a bioavailability of 63.5%. In data set [3], the highest level (Cmax) was 72.4 ng/mL. The Activity in the data set on Rattus norvegicus is reported as over 60%; in the data set with Mus musculus, “Non-toxic”. Further, the solubility result in data set [5] is “soluble”. Also, the AUC(0-inf) in data set [6] is 999 ng·h/mL; in data set [8], 646 ng·h/mL.

Source of the values: ChEMBL document CHEMBL2177013, “Synthesis and biological evaluation of tylophorine-derived dibenzoquinolines as orally active agents: exploration of the role of tylophorine e ring on biological activity” (J Med Chem, 2012).
